Results taken from article PMC10408732 (Anesthesia and Analgesia, 2023).
Like-named read-outs stand apart in the source and are kept apart here. Each block holds one molecule with its values, some of them ahead of it.

What was measured:
[1] = molecular target: T1, rat α7 nAChR (Rattus norvegicus, UniProt Q05941); assay: Two-electrode voltage clamp at rα7 nAChRs expressed in Xenopus laevis oocytes; assay type: cell-based
[2] = molecular target: rat α9α10 nAChR (Rattus norvegicus, UniProt P43144+Q9JLB5); assay: Two-electrode voltage clamp at rα9α10 nAChRs expressed in Xenopus laevis oocytes; assay type: cell-based; conditions: for IC50: Inhibition IC50 (μM), −80 mV
rat α9α10 nAChR, sequence (P43144 26-479): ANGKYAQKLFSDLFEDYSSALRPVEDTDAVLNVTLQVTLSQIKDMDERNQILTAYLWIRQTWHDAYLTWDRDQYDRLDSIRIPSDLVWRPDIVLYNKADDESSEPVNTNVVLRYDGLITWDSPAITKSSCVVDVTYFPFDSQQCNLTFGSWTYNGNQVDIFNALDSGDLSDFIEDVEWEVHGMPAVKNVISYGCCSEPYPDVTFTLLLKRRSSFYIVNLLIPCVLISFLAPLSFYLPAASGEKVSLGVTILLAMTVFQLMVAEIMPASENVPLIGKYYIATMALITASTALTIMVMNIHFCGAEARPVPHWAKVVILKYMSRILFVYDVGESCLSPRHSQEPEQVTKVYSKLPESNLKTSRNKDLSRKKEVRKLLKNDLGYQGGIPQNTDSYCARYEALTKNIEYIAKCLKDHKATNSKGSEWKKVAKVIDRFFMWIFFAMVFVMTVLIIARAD
rat α9α10 nAChR, sequence (Q9JLB5 25-447): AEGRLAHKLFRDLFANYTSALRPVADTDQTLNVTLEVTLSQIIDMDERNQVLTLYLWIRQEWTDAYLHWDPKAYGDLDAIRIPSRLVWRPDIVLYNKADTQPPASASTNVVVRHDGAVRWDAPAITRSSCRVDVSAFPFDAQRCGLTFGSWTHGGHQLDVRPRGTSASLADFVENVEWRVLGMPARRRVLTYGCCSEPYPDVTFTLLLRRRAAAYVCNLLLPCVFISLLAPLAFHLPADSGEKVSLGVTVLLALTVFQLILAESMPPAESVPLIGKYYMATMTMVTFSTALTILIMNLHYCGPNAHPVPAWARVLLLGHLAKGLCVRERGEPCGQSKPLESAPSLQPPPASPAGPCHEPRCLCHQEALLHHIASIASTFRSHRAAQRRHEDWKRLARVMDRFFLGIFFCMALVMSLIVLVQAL

[3] = molecular target: T2, human CaV2.2 channel (Homo sapiens, UniProt Q00975); assay: Whole-cell patch clamp recording of CaV2.2 channels expressed in HEK293T cells; assay type: cell-based
Summary of the method: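 Human CaV2.2 transiently expressed in HEK293T cells; whole-cell patch clamp at room temperature 24–48 h after transfection. Bath: 10 mM BaCl2, 30 mM TEA-Cl, pH 7.35. Pipette (2–3 MΩ): K-gluconate with 5 mM EGTA, pH 7.2. Ba2+ currents evoked from −80 mV by steps to −10 or −15 mV at 0.1 Hz, in the absence and presence of test compound.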

[4] = test system: mice; assay: Rota-rod test; assay type: in vivo
Summary of the method: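 Rota-rod, mice n = 5/condition. Test compound 30 mg/kg, single dose (tested right after) or daily for 7 days (tested day 8); vehicle controls. Falls from the rod counted over a 30 s test, every 15 min for 1 h. Mice with <3 or >6 falls in the pretest were excluded.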

[5] = test system: mice; assay: Effect on pain threshold, hot plate test; assay type: in vivo; conditions: acute or repeated (7 days) 30 mg/kg, P > .05 vs vehicle
[6] = test system: oxaliplatin-induced neuropathic pain in mice; assay: Oxaliplatin-induced neuropathic pain, cold plate test; assay type: in vivo
Summary of the method: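 Male CD-1 mice, n = 10/condition, given oxaliplatin 2.4 mg/kg i.p. in 5% glucose, 5 days/week for 2 weeks. On day 15: baseline cold plate, then oral test compound (1, 3, 10 or 30 mg/kg, or a two-compound combination at 30 mg/kg each) in 1% carboxymethyl cellulose. Hind-paw licking latency every 15 min for 60–75 min, 30 s cutoff; mean ± SEM; 1-way ANOVA with Bonferroni.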

[7] = test system: mice; assay: Effect on pain threshold, cold plate test; assay type: in vivo; conditions: acute or repeated (7 days) 30 mg/kg, P > .05 vs vehicle
[8] = same software; cited from earlier work
[9] = test system: oxaliplatin-induced neuropathic pain in mice; conditions: oxaliplatin model; cited from earlier work
[10] = molecular target: T1, rat α7 nAChR; conditions: rα7, same conditions, cited from earlier work
[11] = molecular target: T2, human CaV2.2 channel; conditions: cited from earlier work
[12] = read-out: inhibition of ACh-evoked currents
[13] = acute, single dose 30 mg/kg, counted every 15 min for 1 h, P > .05 vs vehicle
[14] = oxaliplatin-treated mice, 30 mg/kg oral, cold plate test

T1 sequence (Q05941 23-502): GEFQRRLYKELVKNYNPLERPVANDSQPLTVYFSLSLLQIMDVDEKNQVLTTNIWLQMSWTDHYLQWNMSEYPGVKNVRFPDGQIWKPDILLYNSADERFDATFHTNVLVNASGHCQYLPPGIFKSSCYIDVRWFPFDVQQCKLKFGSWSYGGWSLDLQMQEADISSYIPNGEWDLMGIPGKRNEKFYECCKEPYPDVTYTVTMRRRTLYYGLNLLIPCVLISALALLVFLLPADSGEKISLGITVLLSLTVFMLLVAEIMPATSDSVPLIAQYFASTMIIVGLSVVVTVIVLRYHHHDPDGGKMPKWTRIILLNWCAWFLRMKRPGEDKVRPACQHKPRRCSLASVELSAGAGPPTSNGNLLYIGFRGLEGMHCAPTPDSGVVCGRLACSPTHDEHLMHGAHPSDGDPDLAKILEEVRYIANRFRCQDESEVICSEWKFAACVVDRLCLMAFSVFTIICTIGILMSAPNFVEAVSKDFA

SMILES: O=C1[O][Pt]2([NH][C@@H]3CCCC[C@H]3[NH]2)[O]C1=O [Oxaliplatin, reference compound]
IC50 ([1]; read-out: Inhibition IC50, rα7, agonist ACh 30 µM, −80 mV): 200 µM
IC50 ([1]; read-out: Inhibition IC50, rα7, agonist nicotine 25 µM): 200 µM

IC50 ([2]; rα9α10, agonist ACh 10 µM): 41 ± 4 µM
IC50 ([2]; rα9α10, agonist ACh 100 µM): 36 ± 4 µM
inhibition at 30 µM [2, 12]: ~45%
fold higher antagonist potency than that for DM497 ([2]; α9α10 nAChR): > 8 fold
IC50 [1]: 15.1 ± 1.8 µM
inhibition at 10 µM ([1]; read-out: inhibition of ACh-evoked current amplitude): ~40%
Inhibition nH ([1]; rα7, agonist ACh 30 µM): < 1.5
IC50 [3]: 93 ± 16 µM
pain threshold for heat stimuli [5]: did not change the pain threshold
pain threshold for cold stimuli [7]: did not change the pain threshold
SMILES: Cc1ccc(N(C)C(=O)/C=C/c2ccco2)cc1 [DM490, (E)-3-(furan-2-yl)-N-methyl-N-(p-tolyl)acrylamide]
endurance time (number of falls per 30 seconds) [4, 13]: did not modify the endurance time
endurance time (number of falls per 30 seconds) ([4]; repeated, 30 mg/kg daily for 7 days, day 8, P > .05 vs vehicle): did not modify the endurance time
activity on oxaliplatin-treated animals (cold plate test) ([6]; 30 mg/kg oral, alone): without inducing any activity on oxaliplatin-treated animals

SMILES: O=C(/C=C/c1ccco1)N1CCc2ccccc21 [DM489, (E)-3-(furan-2-yl)-1-(indolin-1-yl)prop-2-en-1-one]
LogBBB [8]: 0.17
active dose (antinociceptive activity) [9]: 10 mg/kg

IC50 ([2]; rα9α10, agonist ACh 10 µM): 340 ± 21 µM
IC50 ([2]; rα9α10, agonist ACh 100 µM): 369 ± 21 µM
inhibition at 300 µM [2, 12]: 40%
EC50 [1]: 86 ± 10 µM
Emax ([1]; read-out: maximal efficacy at rα7 nAChRs): 196%
potentiation of ACh-evoked currents ([1]; rα7, 30 µM ACh, 100 µM compound): ~ 100%
Potentiation nH ([1]; rα7, agonist ACh 30 µM): ~2
inhibitory activity at the CaV2.2 channel (in words) ([3]; CaV2.2 channel): minimal effect
inhibition at 300 µM ([3]; HEK-293T, read-out: inhibition of whole-cell Ba2+ currents, hCaV2.2, at 300 µM): ~20%
SMILES: Cc1ccc(NC(=O)/C=C/c2cccs2)cc1 [DM497, (E)-3-(thiophen-2-yl)-N-(p-tolyl)acrylamide]
endurance time (number of falls per 30 seconds) [4, 13]: did not modify the endurance time
activity when administered alone (cold plate test) ([6]; mice without oxaliplatin, 10 mg/kg): without inducing any activity when administered alone
active dose (antinociceptive activity) ([6]; oxaliplatin model, this work): 10 mg/kg
onset of antinociceptive activity ([6]; oxaliplatin-treated mice, 10 mg/kg oral, cold plate test): 30 min
extent of the antinociceptive effect at 30 mg/kg compared to 10 mg/kg [6, 14]: without changing the extent of the antinociceptive effect
onset of antinociceptive activity [6, 14]: 15 min
antinociceptive activity (licking latency, cold plate test) ([6]; oxaliplatin-treated mice, day 15, single oral 1 mg/kg): but not 1 or 3 mg/kg

SMILES: Cc1ccc(NC(=O)/C=C/c2ccco2)cc1 [PAM-2, (E)-3-furan-2-yl-N-p-tolyl-acrylamide]
LogBBB [8]: 0.09
LogP [8]: 2.96
IC50 ([10]; read-out: potency at rα7 nAChRs (IC50 as printed)): 12 µM
maximal efficacy at rα7 nAChRs [10]: 135% ± 4%
IC50 [11]: 89 µM
active dose (antinociceptive activity) [9]: 3 mg/kg
